Laboratory results published in ChEMBL document CHEMBL1137444, “Thiazole-diamides as potent gamma-secretase inhibitors” (Bioorg Med Chem Lett, 2007).
pIC50: −log10 of the molar value.

Columns and labels:
[1] = molecular target: Gamma-secretase; assay: Inhibition of gamma secretase C100Flag cleavaging activity in HeLa cell membranes assessed as M-amyloid beta-40 production by cell free assay; parameters: species or system Homo sapiens
In short: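 IC50 taken as the geometric mean of at least two experiments, each run with six data points.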

[2] = molecular target: Gamma-secretase; assay: Inhibition of gamma secretase activity in human H4 cells transfected with APP695 mutant assessed as beta amyloid(1-40) production by whole cell assay; type: cell-based
In short: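 Cells were plated at about 30,000 per well and left to attach for about 6 h at 37 °C. They were then washed to clear secreted Aβ and given fresh medium containing compound for overnight incubation at 37 °C. Secreted Aβ in the harvested medium was measured by immunoassay. IC50 is the geometric mean of at least two experiments, six data points each.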

Row | pIC50 [1] | pIC50 [2] | SMILES
1 | 8.21 | 9.52 | CCC[C@H](NC(=O)[C@@H](O)c1cc(F)cc(F)c1)C(=O)Nc1ncc(C(CC)CC)s1
2 | 8.38 | 8.38 | CCC[C@H](NC(=O)Cc1cc(F)cc(F)c1)C(=O)Nc1ncc(C(C)NCC(C)C)s1 (stereo partly specified)
3 | > 7.46 | 9.10 | CCCC(CCC)c1cnc(NC(=O)[C@H](CCC)NC(=O)Cc2cc(F)cc(F)c2)s1
4 | 7.52 | 7.90 | CCCCN(CC)Cc1cnc(NC(=O)[C@H](CCC)NC(=O)Cc2cc(F)cc(F)c2)s1
5 | 7.55 | 7.40 | CCC[C@H](NC(=O)Cc1cc(F)cc(F)c1)C(=O)Nc1nc(C)c(C(C)N(C)C)s1 (stereo partly specified)
6 | 8.30 | 8.70 | CCC[C@H](NC(=O)Cc1cc(F)cc(F)c1)C(=O)Nc1nc(C)c(C(C)NCCC(C)C)s1 (stereo partly specified)
7 | 6.81 | 7.38 | CCC[C@H](NC(=O)Cc1cc(F)cc(F)c1)C(=O)Nc1nc(C)c(C(C)NCC)s1 (stereo partly specified)
8 | 8.59 | 8.92 | CCC[C@H](NC(=O)Cc1cc(F)cc(F)c1)C(=O)Nc1ncc(C(C)NCCC(C)C)s1 (stereo partly specified)
9 | 8.52 | 8.85 | CCC[C@H](NC(=O)Cc1cc(F)cc(F)c1)C(=O)Nc1ncc(C(C)NCc2ccccc2)s1 (stereo partly specified)
10 | 8.15 | 8.43 | CCCCNC(C)c1sc(NC(=O)[C@H](CCC)NC(=O)Cc2cc(F)cc(F)c2)nc1C (stereo partly specified)
11 | 8.00 | 9.85 | CCC[C@H](NC(=O)CCc1cc(F)cc(F)c1)C(=O)Nc1ncc(C(C)CCCC(C)(C)OC)s1 (stereo partly specified)
12 | 8.00 | 9.96 | CCC[C@H](NC(=O)[C@@H](O)C(C)(C)C)C(=O)Nc1ncc([C@@H](C)CCCC(C)(C)OC)s1
13 | 7.52 | 9.66 | COC(C)(C)CCCC(C)c1cnc(NC(=O)[C@H](C)NC(=O)CCc2cc(F)cc(F)c2)s1 (stereo partly specified)
14 | 8.42 | 8.62 | CCC[C@H](NC(=O)Cc1cc(F)cc(F)c1)C(=O)Nc1ncc(C(C)N2CCOCC2)s1 (stereo partly specified)
15 | 8.23 | 8.70 | CCC[C@H](NC(=O)Cc1cc(F)cc(F)c1)C(=O)Nc1nc(C)c(C(C)NCCC(C)(C)C)s1 (stereo partly specified)
16 | 8.00 | 7.97 | CCC[C@H](NC(=O)Cc1cc(F)cc(F)c1)C(=O)Nc1ncc(C(C)N2CCCC2)s1 (stereo partly specified)
17 | 7.58 | 8.66 | CCC[C@H](NC(=O)Cc1cc(F)cc(F)c1)C(=O)Nc1ncc(C(CC)CC)s1
18 | 6.94 | 7.77 | CCC[C@H](NC(=O)C(=O)C(C)(C)C)C(=O)Nc1ncc(C(C)C)s1
19 | 7.87 | 10.10 | CC[C@H](NC(=O)CCc1cc(F)cc(F)c1)C(=O)Nc1ncc(C(C)CCCC(C)(C)OC)s1 (stereo partly specified)
20 | 7.89 | 9.37 | CCC[C@H](NC(=O)[C@@H](O)C(C)(C)C)C(=O)Nc1ncc(C(C)CCCC(C)(C)OC)s1 (stereo partly specified)
21 | 7.20 | 6.98 | CCC[C@H](NC(=O)Cc1cc(F)cc(F)c1)C(=O)Nc1ncc(CNCC)s1
22 | 8.51 | 8.60 | CCC[C@H](NC(=O)Cc1cc(F)cc(F)c1)C(=O)Nc1nc(C)c(C(C)NCC(C)C)s1 (stereo in doubt; 34a)
23 | 7.55 | 7.58 | CCC[C@H](NC(=O)Cc1cc(F)cc(F)c1)C(=O)Nc1nc(C)c(C(C)N2CCN(C)CC2)s1 (stereo partly specified)
24 | 6.85 | 7.03 | CCC[C@H](NC(=O)Cc1cc(F)cc(F)c1)C(=O)Nc1nc(C)c(C)s1
25 | 8.55 | 8.66 | CCC[C@H](NC(=O)[C@@H](O)c1ccccc1)C(=O)Nc1ncc(C(O)(CC)CC)s1
26 | 8.40 | 9.15 | CCC[C@H](NC(=O)Cc1cc(F)cc(F)c1)C(=O)Nc1ncc(C(C)N[C@H](C(=O)OC)C(C)C)s1 (stereo partly specified)
27 | 7.52 | 8.29 | CCC[C@H](NC(=O)Cc1cc(F)cc(F)c1)C(=O)Nc1ncc(C(C)C)s1

Row | pIC50 [1] | pIC50 [2] | SMILES
28 | 8.05 | 9.52 | CCC[C@H](NC(=O)[C@@H](O)C(C)C)C(=O)Nc1ncc([C@@H](C)CCCC(C)(C)OC)s1
29 | 8.00 | 8.94 | CCC[C@H](NC(=O)[C@@H](O)C(C)(C)C)C(=O)Nc1ncc([C@H](C)CCCC(C)(C)OC)s1
30 | 8.05 | 8.13 | CCC[C@H](NC(=O)[C@@H](O)C(C)C)C(=O)Nc1ncc([C@H](C)CCCC(C)(C)OC)s1
31 | 7.52 | 7.90 | CCC[C@H](NC(=O)Cc1cc(F)cc(F)c1)C(=O)Nc1ncc(CN2CCOCC2)s1
32 | 7.52 | 7.89 | CCC[C@H](NC(=O)Cc1cc(F)cc(F)c1)C(=O)Nc1nc(C)c(CC)s1
33 | 6.85 | 6.74 | CCC[C@H](NC(=O)[C@H](O)c1ccccc1)C(=O)Nc1ncc(C(O)(CC)CC)s1
34 | 9.00 | 8.92 | CCC[C@H](NC(=O)Cc1cc(F)cc(F)c1)C(=O)Nc1ncc(C(O)(CC)CC)s1
35 | 7.80 | 8.00 | CCCNC(C)c1cnc(NC(=O)[C@H](CCC)NC(=O)Cc2cc(F)cc(F)c2)s1 (stereo partly specified)
36 | 8.23 | 9.52 | CCC[C@H](NC(=O)[C@@H](O)C(C)C)C(=O)Nc1ncc(C(C)CCCC(C)(C)OC)s1 (stereo partly specified)
37 | 8.00 | 8.32 | CCC[C@H](NC(=O)Cc1cc(F)cc(F)c1)C(=O)Nc1nc(C)c(C(C)NCC(C)C)s1 (stereo in doubt; 34)
38 | 8.13 | 9.66 | CCC[C@H](NC(=O)[C@@H](O)C(C)(C)C)C(=O)Nc1ncc(C(C)CCCC(C)(C)O)s1 (stereo partly specified)
39 | 8.22 | 10.30 | CCC[C@H](NC(=O)CCc1cc(F)cc(F)c1)C(=O)Nc1ncc(C(C)CCCC(C)(C)O)s1 (stereo partly specified)
40 | 6.70 | 7.03 | CCC[C@H](NC(=O)Cc1cc(F)cc(F)c1)C(=O)Nc1ncc(CN)s1
41 | 8.22 | 8.70 | CCCCNC(C)c1cnc(NC(=O)[C@H](CCC)NC(=O)Cc2cc(F)cc(F)c2)s1 (stereo partly specified)
42 | 7.02 | 7.43 | CCC[C@H](NC(=O)[C@@H](O)C(C)(C)C)C(=O)Nc1ncc(C(C)(C)O)s1
43 | 7.52 | 10.00 | CC[C@H](NC(=O)CCc1cc(F)cc(F)c1)C(=O)Nc1ncc([C@@H](C)CCCC(C)(C)OC)s1
44 | 7.70 | 7.56 | CCC[C@H](NC(=O)Cc1cc(F)cc(F)c1)C(=O)Nc1nc(C)c(C(C)=O)s1
45 | 7.37 | 7.53 | CCC[C@H](NC(=O)Cc1cc(F)cc(F)c1)C(=O)Nc1ncc(C(C)NC(C)C)s1 (stereo partly specified)
46 | 8.57 | 8.92 | CCC[C@H](NC(=O)Cc1cc(F)cc(F)c1)C(=O)Nc1ncc(C(C)NCCC(C)(C)C)s1 (stereo partly specified)
47 | 6.14 | 7.09 | CC[C@H](NC(=O)CCc1cc(F)cc(F)c1)C(=O)Nc1ncc([C@H](C)CCCC(C)(C)OC)s1
48 | 7.35 | 7.70 | CCC[C@H](NC(=O)[C@@H](O)C(C)(C)C)C(=O)Nc1ncc(C(C)C)s1
49 | 7.48 | 7.50 | CCC[C@H](NC(=O)Cc1cc(F)cc(F)c1)C(=O)Nc1nc(C)c(C(C)NCC(C)C)s1 (stereo in doubt; 34b)
50 | 8.00 | 8.35 | CCC[C@H](NC(=O)Cc1cc(F)cc(F)c1)C(=O)Nc1nc(C)c(C(C)NCC(F)(F)F)s1 (stereo partly specified)
51 | 7.29 | 7.30 | CCC[C@H](NC(=O)Cc1cc(F)cc(F)c1)C(=O)Nc1nc(C)c(C(C)NC)s1 (stereo partly specified)
52 | 7.19 | 8.80 | CCC[C@H](NC(=O)Cc1cc(F)cc(F)c1)C(=O)Nc1ncc(C(C)CC(C)(C)C)s1 (stereo partly specified)
53 | 6.87 | 6.64 | CCC[C@H](NC(=O)Cc1cc(F)cc(F)c1)C(=O)Nc1ncc(C(C)NCC(C)(C)C)s1 (stereo partly specified)
